# ChEMBL document CHEMBL1127424, “7-azetidinylquinolones as antibacterial agents. 2. Synthesis and biological activity of 7-(2,3-disubstituted-1-azetidinyl)-4-oxoquinoline- and -1,8-naphthyridine-3-carboxylic acids. Properties and structure-activity relationships of quinolones with an azetidine moiety” (J Med Chem, 1994)
# Experiments:
# [1] = HPLC capacity factor (k'); type: ADME
# In short: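 Ion-pair reversed-phase HPLC on ODS-2 (10 μm) at 45 °C. Mobile phase: 10 mM sodium heptanesulfonate plus 50 mM KH2PO4 (pH 3.5)–methanol 45:55, 1 mL/min. Samples at 100 μg/mL in DMF, injected in duplicate, UV 280 nm. k' = (tR − t0)/t0.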
# Bacillus subtilis = assay: In vitro minimum inhibitory concentration for Bacillus subtilis ATCC 6633; type: functional
# In short: (§1)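 Serial 2-fold agar dilution in Mueller Hinton medium, run alongside a reference quinolone. Inoculum adjusted to 10⁸ cfu/mL; compound range 0.007–16 μg/mL.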
# Pseudomonas aeruginosa = assay: In vitro minimum inhibitory concentration for Pseudomonas aeruginosa ATCC 10145; type: functional; in short: as §1
# Proteus vulgaris = assay: In vitro minimum inhibitory concentration for Proteus vulgaris ATCC 8427; type: functional; in short: as §1
# Escherichia coli = assay: In vitro minimum inhibitory concentration for Escherichia coli ATCC 10799; type: functional; in short: as §1
# Morganella morganii = assay: In vitro minimum inhibitory concentration for Morganella morganii ATCC 8019; type: functional; in short: as §1
# Klebsiella pneumoniae = assay: In vitro minimum inhibitory concentration to inhibit Klebsiella pneumoniae ATCC 10031; type: functional; in short: as §1
# Staphylococcus aureus = assay: In vitro minimum inhibitory concentration for Staphylococcus aureus ATCC 25178; type: functional; in short: as §1
# Bacillus cereus = assay: In vitro minimum inhibitory concentration for Bacillus cereus ATCC 11778; type: functional; in short: as §1
# [2] = test system: Staphylococcus epidermidis; assay: In vitro minimum inhibitory concentration for Staphylococcus epidermidis ATCC 155-1; type: functional; in short: as §1
# Enterobacter cloacae = assay: In vitro minimum inhibitory concentration for Enterobacter cloacae ATCC 23355; type: functional
# Enterococcus faecalis = assay: In vitro minimum inhibitory concentration for Streptococcus faecalis ATCC 10541; type: functional; in short: as §1
smiles,measurement,setting,value
CNC1CN(c2c(F)cc3c(=O)c(C(=O)O)cn(-c4ccc(F)cc4F)c3c2Cl)C1,Log k',[1],0.25
CC1(N)CN(c2cc3c(cc2F)c(=O)c(C(=O)O)cn3-c2ccc(F)cc2F)C1,Log k',[1],0.0969
CCn1cc(C(=O)O)c(=O)c2cc(F)c(N3CC(C)(N)C3)c(Cl)c21,Log k',[1],0.121
C[C@H]1[C@H](N)CN1c1nc2c(cc1F)c(=O)c(C(=O)O)cn2CCF,Log k',[1],-0.2166
same,MIC,Bacillus subtilis,0.12 µg/mL
same,MIC,Pseudomonas aeruginosa,2 µg/mL
same,MIC,Proteus vulgaris,0.5 µg/mL
same,MIC,Escherichia coli,0.12 µg/mL
same,MIC,Morganella morganii,0.06 µg/mL
same,MIC,Klebsiella pneumoniae,0.06 µg/mL
same,MIC,Staphylococcus aureus,1 µg/mL
same,MIC,Bacillus cereus,0.5 µg/mL
same,MIC,[2],0.5 µg/mL
same,MIC,Enterobacter cloacae,0.06 µg/mL
same,MIC,Enterococcus faecalis,4 µg/mL
CC1(N)CN(c2c(F)cc3c(=O)c(C(=O)O)cn(CCF)c3c2Cl)C1,Log k',[1],-0.0332
C[C@H]1[C@H](N)CN1c1c(F)cc2c(=O)c(C(=O)O)cn(CCF)c2c1Cl,Log k',[1],0.0166
same,MIC,Bacillus subtilis,0.06 µg/mL
same,MIC,Pseudomonas aeruginosa,1 µg/mL
same,MIC,Proteus vulgaris,0.25 µg/mL
same,MIC,Escherichia coli,0.03 µg/mL
same,MIC,Morganella morganii,0.03 µg/mL
same,MIC,Klebsiella pneumoniae,0.03 µg/mL
same,MIC,Staphylococcus aureus,0.12 µg/mL
same,MIC,Bacillus cereus,0.25 µg/mL
same,MIC,[2],0.12 µg/mL
same,MIC,Enterobacter cloacae,0.03 µg/mL
same,MIC,Enterococcus faecalis,0.5 µg/mL
CC1(CN)CN(c2cc3c(cc2F)c(=O)c(C(=O)O)cn3C2CC2)C1,Log k',[1],-0.0782
CNC1(C)CN(c2nc3c(cc2F)c(=O)c(C(=O)O)cn3C(C)(C)C)C1,Log k',[1],0.2107
NC1CN(c2nc3c(cc2F)c(=O)c(C(=O)O)cn3-c2ccc(F)cc2F)C1,Log k',[1],0.0063
CC[C@H]1[C@@H](O)CN1c1c(F)cc2c(=O)c(C(=O)O)cn(C3CC3)c2c1F,Log k',[1],0.679
same,MIC,Bacillus subtilis,0.12 µg/mL
same,MIC,Pseudomonas aeruginosa,8 µg/mL
same,MIC,Proteus vulgaris,0.5 µg/mL
same,MIC,Escherichia coli,1 µg/mL
same,MIC,Morganella morganii,1 µg/mL
same,MIC,Klebsiella pneumoniae,0.5 µg/mL
same,MIC,Staphylococcus aureus,1 µg/mL
same,MIC,Bacillus cereus,0.5 µg/mL
same,MIC,[2],0.5 µg/mL
same,MIC,Enterobacter cloacae,0.5 µg/mL
same,MIC,Enterococcus faecalis,8 µg/mL
CCn1cc(C(=O)O)c(=O)c2c(N)c(F)c(N3CC(N)C3)c(F)c21,Log k',[1],-0.1033
CCC1(O)CN(c2c(F)cc3c(=O)c(C(=O)O)cn(C4CC4)c3c2F)C1,Log k',[1],0.7591
C[C@H]1[C@H](N)CN1c1cc2c(cc1F)c(=O)c(C(=O)O)cn2C(C)(C)C,Log k',[1],0.1399
same,MIC,Bacillus subtilis,0.06 µg/mL
same,MIC,Pseudomonas aeruginosa,2 µg/mL
same,MIC,Proteus vulgaris,0.25 µg/mL
same,MIC,Escherichia coli,0.25 µg/mL
same,MIC,Morganella morganii,0.25 µg/mL
same,MIC,Klebsiella pneumoniae,0.015 µg/mL
same,MIC,Staphylococcus aureus,0.25 µg/mL
same,MIC,Bacillus cereus,0.25 µg/mL
same,MIC,[2],0.25 µg/mL
same,MIC,Enterobacter cloacae,0.12 µg/mL
same,MIC,Enterococcus faecalis,0.5 µg/mL
CCn1cc(C(=O)O)c(=O)c2c(N)c(F)c(N3CC(C)(N)C3)c(F)c21,Log k',[1],0.0367
CC1(N)CN(c2c(F)cc3c(=O)c(C(=O)O)cn(CCF)c3c2F)C1,Log k',[1],-0.1871
O=C(O)c1cn(C2CC2)c2c(F)c(N3CCC3)c(F)cc2c1=O,Log k',[1],0.9074
CCn1cc(C(=O)O)c(=O)c2cc(F)c(N3CC(C)(N)C3)nc21,Log k',[1],-0.2296
CC1(C)[C@@H](N)CN1c1c(F)cc2c(=O)c(C(=O)O)cn(C3CC3)c2c1F,Log k',[1],0.1903
same,MIC,Bacillus subtilis,0.015 µg/mL
same,MIC,Pseudomonas aeruginosa,2 µg/mL
same,MIC,Proteus vulgaris,0.25 µg/mL
same,MIC,Escherichia coli,0.12 µg/mL
same,MIC,Morganella morganii,0.12 µg/mL
same,MIC,Klebsiella pneumoniae,0.03 µg/mL
same,MIC,Staphylococcus aureus,0.12 µg/mL
same,MIC,Bacillus cereus,0.12 µg/mL
same,MIC,[2],0.12 µg/mL
same,MIC,Enterobacter cloacae,0.06 µg/mL
same,MIC,Enterococcus faecalis,0.5 µg/mL
CN(C)C1CN(c2nc3c(cc2F)c(=O)c(C(=O)O)cn3C2CC2)C1,Log k',[1],0.464
CC1(N)CN(c2c(F)cc3c(=O)c(C(=O)O)cn(-c4ccc(F)cc4)c3c2Cl)C1,Log k',[1],0.2546
CCNCC1(C)CN(c2cc3c(cc2F)c(=O)c(C(=O)O)cn3C2CC2)C1,Log k',[1],-0.0356
CNC1CN(c2nc3c(cc2F)c(=O)c(C(=O)O)cn3C2CC2)C1,Log k',[1],-0.0773
CC1(N)CN(c2c(F)c(N)c3c(=O)c(C(=O)O)cn(-c4ccc(F)cc4F)c3c2F)C1,Log k',[1],0.3189
CC1(N)CN(c2cc3c(cc2F)c(=O)c(C(=O)O)cn3-c2ccc(F)cc2)C1,Log k',[1],-0.0223
CNC1CN(c2c(F)cc3c(=O)c(C(=O)O)cn(C4CC4)c3c2Cl)C1,Log k',[1],0.115
CC1(N)CN(c2nc3c(cc2F)c(=O)c(C(=O)O)cn3C(C)(C)C)C1,Log k',[1],0.0128
CC1(O)CN(c2c(F)cc3c(=O)c(C(=O)O)cn(C4CC4)c3c2F)C1,Log k',[1],0.5451
CC1(N)CN(c2nc3c(cc2F)c(=O)c(C(=O)O)cn3-c2ccc(F)cc2F)C1,Log k',[1],0.0792
CCC1(O)CN(c2cc3c(cc2F)c(=O)c(C(=O)O)cn3C2CC2)C1,Log k',[1],0.6222
O=C(O)c1cn(C2CC2)c2c(F)c(N3CC(O)C3)c(F)cc2c1=O,Log k',[1],0.3264
CCn1cc(C(=O)O)c(=O)c2cc(F)c(N3CC(C)(N)C3)cc21,Log k',[1],-0.1805
O=C(O)c1cn(C2CC2)c2cc(N3CC(O)C3)c(F)cc2c1=O,Log k',[1],0.1906
CC1(N)CN(c2cc3c(cc2F)c(=O)c(C(=O)O)cn3CCF)C1,Log k',[1],0.0374
CCn1cc(C(=O)O)c(=O)c2cc(F)c(N3CC(C)(N)C3)c(F)c21,Log k',[1],-0.0757
CC1(N)CN(c2c(F)cc3c(=O)c(C(=O)O)cn(-c4ccc(F)cc4F)c3c2F)C1,Log k',[1],0.238
CC1(CN)CN(c2c(F)cc3c(=O)c(C(=O)O)cn(C4CC4)c3c2F)C1,Log k',[1],-0.0438
CC1(O)CN(c2cc3c(cc2F)c(=O)c(C(=O)O)cn3C2CC2)C1,Log k',[1],0.2148
NCC1CN(c2c(F)cc3c(=O)c(C(=O)O)cn(C4CC4)c3c2F)C1,Log k',[1],-0.196
CCn1cc(C(=O)O)c(=O)c2cc(F)c(N3C[C@@H](N)[C@@H]3C)c(Cl)c21,Log k',[1],0.16
same,MIC,Bacillus subtilis,0.03 µg/mL
same,MIC,Proteus vulgaris,0.25 µg/mL
same,MIC,Escherichia coli,0.06 µg/mL
same,MIC,Morganella morganii,0.03 µg/mL
same,MIC,Klebsiella pneumoniae,0.03 µg/mL
same,MIC,Staphylococcus aureus,0.12 µg/mL
same,MIC,Bacillus cereus,0.12 µg/mL
same,MIC,[2],0.12 µg/mL
same,MIC,Enterobacter cloacae,0.06 µg/mL
same,MIC,Enterococcus faecalis,0.5 µg/mL
CCNCC1CN(c2c(F)cc3c(=O)c(C(=O)O)cn(C4CC4)c3c2F)C1,Log k',[1],0.2742
CNC1(C)CN(c2nc3c(cc2F)c(=O)c(C(=O)O)cn3C2CC2)C1,Log k',[1],0.0408
CC1(N)CN(c2nc3c(cc2F)c(=O)c(C(=O)O)cn3-c2ccc(F)cc2)C1,Log k',[1],-0.0388
CC1(N)CN(c2c(F)cc3c(=O)c(C(=O)O)cn(-c4ccc(F)cc4F)c3c2Cl)C1,Log k',[1],0.3448
Nc1c(F)c(N2CC(N)C2)c(F)c2c1c(=O)c(C(=O)O)cn2-c1ccc(F)cc1F,Log k',[1],0.1424
CC1(N)CN(c2c(F)cc3c(=O)c(C(=O)O)cn(C(C)(C)C)c3c2F)C1,Log k',[1],0.1751
CCNCC1CN(c2cc3c(cc2F)c(=O)c(C(=O)O)cn3C2CC2)C1,Log k',[1],-0.106
CC1(N)CN(c2nc3c(cc2F)c(=O)c(C(=O)O)cn3CCF)C1,Log k',[1],-0.1706
O=C(O)c1cn(C2CC2)c2cc(N3CCC3)c(F)cc2c1=O,Log k',[1],0.7188
Nc1c(F)c(N2CC(O)C2)c(F)c2c1c(=O)c(C(=O)O)cn2C1CC1,Log k',[1],0.3487
NC1CN(c2c(F)cc3c(=O)c(C(=O)O)cn(-c4ccc(F)cc4F)c3c2Cl)C1,Log k',[1],0.128
CCNCC1(C)CN(c2c(F)cc3c(=O)c(C(=O)O)cn(C4CC4)c3c2F)C1,Log k',[1],-0.0118
CNC1(C)CN(c2cc3c(cc2F)c(=O)c(C(=O)O)cn3C(C)(C)C)C1,Log k',[1],0.303
NCC1CN(c2cc3c(cc2F)c(=O)c(C(=O)O)cn3C2CC2)C1,Log k',[1],-0.1549
CC1(N)CN(c2c(F)cc3c(=O)c(C(=O)O)cn(-c4ccc(F)cc4)c3c2F)C1,Log k',[1],0.1106
CC1(N)CN(c2cc3c(cc2F)c(=O)c(C(=O)O)cn3C(C)(C)C)C1,Log k',[1],0.0294
